How the values were obtained:
[1] = Inhibition of HIV1 NL4-3 gp160 assessed as inhibition of interaction between gp120 and host CD4 receptor by cell-cell fusion assay; set-up: species or system Human immunodeficiency virus 1
[2] = tested on: Human immunodeficiency virus 1; test: Antiviral activity against Human immunodeficiency virus 1 NL4-3 infected HeLaP4 cells after 5 days by beta-galactosidase reporter assay; type: functional, organism-based; settings: Human immunodeficiency virus 1, NL4-3, HeLaP4, 120 h
How it was run: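 HeLa-P4 cells were premixed with NL4-3 virus and added at 10^5 cells/mL to wells containing diluted compound. Plates were incubated for 5 days at 37 °C in humidified 5% CO₂. Infection was quantified with a β-galactosidase reporter assay.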

SMILES | IC50 [1] | IC50 [2]
CC(Oc1cccc2cccnc12)C(=O)N1CCN(C(=O)c2ccccc2)C[C@H]1C (some centres not stated) | 0.433 µM | 0.449 µM
CNC(=O)c1ccc(O[C@@H](C)C(=O)N2CCN(C(=O)c3ccccc3)C[C@H]2C)c2cccnc12 | 1.26 µM | 
CNC(=O)c1cc(OC)c(O[C@@H](C)C(=O)N2CCN(c3n[nH]c4ccccc34)C[C@H]2C)cn1 | 0.042 µM | 0.979 µM
CNC(=O)c1cc(OC)c(O[C@@H](C)C(=O)N2CCN(c3nccc4[nH]cnc34)C[C@H]2C)cn1 | 0.024 µM | 0.007 µM
CNC(=O)c1cc(OC)c(O[C@@H](C)C(=O)N2CCN(c3nccc4ncccc34)C[C@H]2C)cn1 | 0.029 µM | 0.126 µM
CC(Oc1cccc2ncccc12)C(=O)N1CCN(C(=O)c2ccccc2)C[C@H]1C (some centres not stated) | 0.099 µM | 0.271 µM
CC(Oc1cccc2ccncc12)C(=O)N1CCN(C(=O)c2ccccc2)C[C@H]1C (some centres not stated) | 0.575 µM | 2.04 µM
Cc1nc2c(OC(C)C(=O)N3CCN(C(=O)c4ccccc4)C[C@H]3C)cccc2o1 (some centres not stated) | 2.04 µM | 
CC(Oc1ccnc2ccccc12)C(=O)N1CCN(C(=O)c2ccccc2)C[C@H]1C (some centres not stated) | 7.43 µM | 
CNC(=O)c1ccc2c(O[C@@H](C)C(=O)N3CCN(C(=O)c4ccccc4)C[C@H]3C)cccc2n1 | 0.078 µM | > 4 µM
CNC(=O)c1nccc2c(O[C@@H](C)C(=O)N3CCN(C(=O)c4ccccc4)C[C@H]3C)ccc(F)c12 | 0.031 µM | 0.02 µM
CNC(=O)c1cc(OC)c(O[C@@H](C)C(=O)N2CCN(c3ncccn3)C[C@H]2C)cn1 | 0.071 µM | 1.62 µM
CC(Oc1cccc2c(=O)[nH]ccc12)C(=O)N1CCN(C(=O)c2ccccc2)C[C@H]1C (some centres not stated) | 0.068 µM | 1.05 µM
CNC(=O)c1ccc(O[C@@H](C)C(=O)N2CCN(C(=O)c3ccccc3)C[C@H]2C)c2ccncc12 | 21.2 µM | 
CC(Oc1cccc2nccnc12)C(=O)N1CCN(C(=O)c2ccccc2)C[C@H]1C (some centres not stated) | 0.493 µM | 
CC(Oc1cccc2ccccc12)C(=O)N1CCN(C(=O)c2ccccc2)C[C@H]1C (some centres not stated) | 0.123 µM | 1.07 µM

— ChEMBL document CHEMBL1155317, “Design and optimisation of potent gp120-CD4 inhibitors” (Bioorg Med Chem Lett, 2009)
